WT yeast gro inh = growth inhibition of WT strain, primary screen, mitochondrial fusion inhibitor project, WT and mutant strains, chemical genetic; mitochondrial fusion phenotypic screen; inhibition, % at 10 µM; 190,000 compounds, 2.1% hits; in the data active = inhibition above about 58%; tested in S. cerevisiae
Yeast growth inh = growth inhibitors of yeast BB579 in restrictive medium, primary screen, yeast lifespan-shortening project, S. cerevisiae | OD615, 48 h | inhibition, % at 10 µM | 140,000 compounds, 0.51% hits;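 active = inhibition above a set limit, 3 SD over the mean compound inhibition, cut at about 44% in these data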
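test system = yeast BB579 (DeaD) | buffer or medium = restrictive CSMM-D medium | doses = single compound dose of 10 µM, 0.25% DMSO final | times = 4 h preincubation and 48 h exposure at 30 °C | technique = culture absorbance at 615 nm | benchmarks = amphotericin B 10 µg/mL, positive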
RAM inhibit = inhibitors of the yeast RAM network, primary screen, dse1pr::URA3 reporter, 5-FOA selection; inhibition, % at 50 µM; 190,000 compounds, 1.8% hits; S. cerevisiae dse1pr::URA3 reporter, 5-FOA growth OD615, 2 d; analog-sensitive cbk1-as2 kinase mutant strain; AID 868, 2007;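 active = inhibition above a set limit, 3 SD over mean compound inhibition, cut at about 8.4% in these data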;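 also: 0% = DMSO-only wells with no growth and 100% = 10 µM 1-NA-PP1 full growth; inhibition rescues growth on 5-FOA so higher OD means more RAM inhibition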
KCC2 mod = KCC2 cotransporter modulators, thallium flux, primary screen, cell-based, HEK293 KCC2, FluoZin-2 fluorescence, MLSMR; Solute carrier family 12 member 5 (Homo sapiens), Q9H2X9; KCC2 cells, thallium flux FluoZin-2 fluorescence; B-score of Tl+ flux slope (higher = more flux/activation; lower = inhibition) at 10 µM; 190,000 compounds, 2.2% hits;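 active = thallium flux slope and its plate-corrected score both differing from the plate sample mean at a set confidence after two filtering rounds, in either direction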;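 also: slope of fluorescence scaled to starting intensity during 10 to 20 s after thallium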
Target sequence (Q9H2X9 whole entry, looked up): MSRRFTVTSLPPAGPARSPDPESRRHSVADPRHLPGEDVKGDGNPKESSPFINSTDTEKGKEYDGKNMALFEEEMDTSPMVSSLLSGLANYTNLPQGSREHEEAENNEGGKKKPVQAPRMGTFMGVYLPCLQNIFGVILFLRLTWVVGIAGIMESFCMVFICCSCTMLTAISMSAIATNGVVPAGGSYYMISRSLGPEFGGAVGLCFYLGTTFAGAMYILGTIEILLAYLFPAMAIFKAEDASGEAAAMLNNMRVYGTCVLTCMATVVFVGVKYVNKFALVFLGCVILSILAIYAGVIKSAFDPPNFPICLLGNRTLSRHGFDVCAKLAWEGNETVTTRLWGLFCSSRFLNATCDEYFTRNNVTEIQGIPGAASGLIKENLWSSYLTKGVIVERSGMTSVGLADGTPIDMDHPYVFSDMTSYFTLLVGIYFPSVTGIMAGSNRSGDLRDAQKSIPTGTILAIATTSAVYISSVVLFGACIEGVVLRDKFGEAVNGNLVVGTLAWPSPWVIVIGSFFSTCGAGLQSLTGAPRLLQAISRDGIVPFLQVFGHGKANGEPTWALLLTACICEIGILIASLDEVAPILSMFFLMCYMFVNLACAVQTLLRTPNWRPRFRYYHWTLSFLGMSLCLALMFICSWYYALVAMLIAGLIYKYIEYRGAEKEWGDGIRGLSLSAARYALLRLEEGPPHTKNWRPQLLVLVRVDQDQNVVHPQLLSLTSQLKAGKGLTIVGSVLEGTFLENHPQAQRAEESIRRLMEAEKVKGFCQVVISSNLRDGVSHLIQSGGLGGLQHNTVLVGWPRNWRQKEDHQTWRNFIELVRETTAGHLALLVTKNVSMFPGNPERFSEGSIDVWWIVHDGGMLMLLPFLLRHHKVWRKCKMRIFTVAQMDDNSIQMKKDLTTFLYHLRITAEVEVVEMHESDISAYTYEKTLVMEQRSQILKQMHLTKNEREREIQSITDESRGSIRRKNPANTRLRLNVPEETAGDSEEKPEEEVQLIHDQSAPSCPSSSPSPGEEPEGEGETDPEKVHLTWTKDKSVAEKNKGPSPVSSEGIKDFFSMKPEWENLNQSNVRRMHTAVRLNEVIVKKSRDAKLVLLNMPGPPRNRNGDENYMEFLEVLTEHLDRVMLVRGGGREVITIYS
Yeast life ext = compounds extending yeast replicative lifespan, primary screen, S. cerevisiae, OD615. S. cerevisiae growth with nicotinamide; deaD strain in restrictive glucose medium. inhibition of the nicotinamide effect, % at 10 µM. 130,000 compounds, 0.68% hits. AID 775, 2007;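 active = inhibition above a set limit, placed 3 SD over the median of all compounds, cut at about 26% in these data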;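 also: 0% = nicotinamide-treated wells and 100% = cells grown without nicotinamide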
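Assay system: engineered S. cerevisiae DeaD replicative-lifespan strain, galactose-grown log-phase cells; medium: restrictive CSMM-D dextrose medium; also added: nicotinamide, 1.5 mM, co-present with compound; schedule: 48 h compound exposure at 30 °C, humidified; detection: absorbance at 615 nm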
* marks the source's active call; other numbers are inactive results; . = no result shown. Compounds with a hit are over-represented: about 5.5% of the library has one in this group of screens.

SMILES	WT yeast gro inh	Yeast growth inh	RAM inhibit	KCC2 mod	Yeast life ext
O=C(NCCN1CCCCCC1)C1CCCN1S(=O)(=O)c1cccc2nsnc12 (configuration not stated)	.	.	.	0.25	.
CCCCCCCC(O)CC(CC1CCCCC1)C(=O)NN (configuration not stated)	15	23	0	-0.028	-4
CCOC(=O)C1=NNC2(c3ccc(Cl)cc3)C(=O)N(c3ccc(C)cc3)C(=O)C12 (configuration not stated)	3	-9	11*	0.15	-1
COc1ccc(NC(=O)CN2CCN(C3c4ccccc4-c4ccccc43)CC2)cc1	5	-10	2	-1.2	-20
CCCCCCC1CCC(c2nc(-c3ccncc3)no2)CC1 (configuration not stated)	79*	-51	0	0.0078	-9
CC(=O)c1ccc(N2CCN(C(=O)c3ccc(Cn4c(=S)[nH]c5ccc(N6CCOCC6)cc5c4=O)cc3)CC2)cc1	-7	.	9.4*	0.1	.
COC(=O)c1ccc(/C=N/Nc2nc(C)c(C)s2)cc1	.	.	.	-0.32	.
CC(C)c1ccc(-c2cc(C(=O)N3N=C(C(F)F)CC3(O)C(F)F)c3ccccc3n2)cc1 (configuration not stated)	87*	-53	5	-0.42	-3
O=C1c2ccccc2NC(c2cccnc2)N1c1ccccc1F (configuration not stated)	-21	-10	1	0.7	-2
CO/N=C\c1cc(C(=O)c2ccc(Cl)cc2Cl)cn1C	60*	.	1	0.2	.
CCC(C)(C)c1ccc(OCCCC[n+]2cccc(C)c2)c(C(C)(C)CC)c1	98*	.	-2	0.84	.
NC(=S)N/N=C\c1c2ccccc2cc2ccccc12	29	-15	4	1.2	-7
CC(C)SC1=NC(C)(C)C=C(/C=C/c2c(Cl)cccc2Cl)N1	66*	-25	0	-4.6	-2
CC(=O)Nc1cccc(NC(=O)c2cc(-c3cccnc3)nc3ccc(Br)cc23)c1	2	-39	3	0.53	-7
CCc1ccc(-n2cccc2/C=C2/C(=N)N3C(=NC2=O)SN=C3S(C)(=O)=O)cc1	10	.	11*	-5.4*	.
Cc1[nH]nc2c1C(c1ccsc1)C1=C(CC(C)(C)CC1=O)N2 (configuration not stated)	1	.	1	.	.
CC12COC3(C(=O)Nc4ccc5ccccc5c4)CC1CCC32C (configuration not stated)	77*	.	7	0.25	.
O=C(OCc1ccc2c(c1)OCO2)c1cccc(S(=O)(=O)N2CCCCC2)c1	22	-27	8.6*	-0.0064	1
COc1ccccc1NC(=O)CSc1nnnn1Cc1ccccc1	8	7	2	.	-4
c1ccc(-c2ccc(OCCCn3cncn3)cc2)cc1	-10	80*	-1	.	-18
Cc1ccccc1Nc1cc2ccccc2c(=O)[nH]1	66*	19	0	-0.91	-10
COc1ccccc1NC(=O)c1c(Nc2ccccc2F)sc(C(=O)Nc2cccc(Cl)c2)c1N	23	-54	11*	0.048	8
COc1ccc(/C=C(/C(=O)NCc2ccccc2)c2ccccc2)cc1	33	-6	11*	-3.2	-3
S=C(NCc1ccco1)N1CCN(c2ccccc2Cl)CC1	72*	.	0	-2	.
COc1ccc(/C=C/c2nc(-c3ccccc3O)n[nH]2)cc1	53	-42	8.8*	-0.13	-2
SMILES	WT yeast gro inh	Yeast growth inh	RAM inhibit	KCC2 mod	Yeast life ext
Cc1ccc(C(=O)NCCSc2ccc(Cl)cc2)cc1S(=O)(=O)Nc1ccccc1	8	-37	10*	0.017	-5
COc1ccc(CCNC(=S)Nc2cc(C)ccc2C)cc1	63*	-37	0	.	-12
COC(=O)[C@H](C)NC(=O)Nc1cc(OC)ccc1OC	16	-40	0	0.95	-4
CCOC(=O)C1(CCOc2ccccc2)CCN(Cc2ccc3nonc3c2)CC1	62*	.	1	-1	.
COc1ccc(-c2cc(C(F)(F)F)nc(N3CCN(C)CC3)n2)cc1	11	-47	1	.	-15
C=CCOC(=O)C1=C[C@H](C2CC2)[C@@H](CCCO)[C@H](OCC)O1	-11	.	-1	0.22	.
CCOc1ccc(N2C(=O)C3ON(c4ccccc4)C(c4ccco4)C3C2=O)cc1 (configuration not stated)	-17	.	-1	1	.
CNC(=O)CC1C(=O)N(c2ccc(OC)cc2)C(=S)N1NC(=O)c1cccc(F)c1 (configuration not stated)	.	.	.	-0.057	.
Cc1ccccc1OCC(=O)OC(C(=O)c1ccccc1)c1ccccc1 (configuration not stated)	8	-35	10*	-0.79	-2
CN(C)NC(=S)NC(=O)C12CC3CC(CC(C3)C1)C2	47	.	0	0.26	.
CCCCOc1ccc(CC2CCC(=O)NC2=O)cc1 (configuration not stated)	-7	.	0	0.94	.
CS(=O)(=O)Cc1cc(N2CCCC2)nc(-c2ccccc2)n1	2	.	0	0.079	.
Cc1ccc(/C(O)=C2\C(=O)C(=O)N(c3cc(C)on3)C2c2cccc(Br)c2)cc1 (configuration not stated)	6	7	5	0.17	27*
O=C1NC2(CCCCCC2)C(=O)N1Cc1ccc([N+](=O)[O-])cc1	7	-18	1	0.14	2
CCN(CC)C1CCN(C(=O)c2cc(COc3ccc(F)cc3Cl)on2)C1 (configuration not stated)	2	.	1	-1.8	.
COc1cccc(-n2c(=O)[nH]cc(C(=O)Nc3ccc4c(c3)OCCO4)c2=O)c1	11	-64	8.8*	-0.72	-1
Cc1ccc(C(=O)NC(=S)Nc2ccc(NC(=O)c3cccs3)cc2)cc1[N+](=O)[O-]	21	-17	2	0.13	0
O=C(C1=C[C@@H](C2CCCCC2)C[C@@H](OCc2ccc(CO)cc2)O1)N1CCN(Cc2ccc3c(c2)OCO3)CC1	76*	.	-1	0.92	.
O=C(C1CCN(Cc2cccs2)CC1)N1CCN(Cc2ccc3c(c2)OCO3)CC1	-10	.	1	-0.73	.
Cn1c(=O)c2c(nc(Br)n2CC(=O)c2cccs2)n(C)c1=O	7	-82	1	.	36*
N=c1c2c(ncn1CCCO)Oc1ccc3ccccc3c1C2c1ccccc1 (configuration not stated)	.	.	.	0.29	.
O=C(NCc1ccc(-n2cccc2)cc1)c1cccc(F)c1	7	.	2	1.2	.
Cc1ccc(C)c(NC(=O)c2nc(-c3ccccc3)n(-c3ccccc3)n2)c1	18	-13	1	-0.64	-16
O=c1cc(CN2CCN(c3cccc(C(F)(F)F)c3)CC2)nc2sccn12	.	.	.	-0.83	.
COC(=O)C1=C(C)N(CCc2ccccc2)C(=O)/C1=C\c1ccco1	-5	-42	11*	-1.4	16
CN1C(=CC=C2C=C(I)C(=O)C(I)=C2)C(C)(C)c2ccccc21	.	.	.	0.41	.
Nc1cc(S(=O)(=O)N2CCCCC2)ccc1Oc1ccccc1	-12	.	4	0.064	.
COc1cccc(C(=O)Nc2ccc(NC(=O)C(C)(C)C)cn2)c1	12	1	0	.	-15
O=C(OCc1ccc(F)cc1)c1ccc2ccccc2n1	16	.	0	-2.1	.
